Reference: ChEMBL document CHEMBL1156545, “Unusual C25 steroid isomers with bicyclo[4.4.1]A/B rings from a volcano ash-derived fungus Penicillium citrinum” (J Nat Prod, 2008)
Active and inactive are the calls of the source. No cut-off for these calls is given here.

Experiments:
CHO = test: Induction of cAMP generation in wild-type CHO cells at 10 uM; format: functional, cell-based; conditions: Cricetulus griseus
Summary of the method: (§1)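 Test compounds at 10 µM applied to CHO cells transfected with GPR12 and, in parallel, to untransfected wild-type CHO cells, which serve as the receptor-free comparison. The read-out is cAMP production in each cell line. The assay follows literature cAMP methods.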

[1] = molecular target: T1, G-protein coupled receptor 12 (Homo sapiens) (UniProt P47775); test: Activity at GPR12 expressed in CHO cells assessed as induction of cAMP production at 10 uM; format: functional, cell-based; summary of the method: as §1
T1 sequence (whole entry): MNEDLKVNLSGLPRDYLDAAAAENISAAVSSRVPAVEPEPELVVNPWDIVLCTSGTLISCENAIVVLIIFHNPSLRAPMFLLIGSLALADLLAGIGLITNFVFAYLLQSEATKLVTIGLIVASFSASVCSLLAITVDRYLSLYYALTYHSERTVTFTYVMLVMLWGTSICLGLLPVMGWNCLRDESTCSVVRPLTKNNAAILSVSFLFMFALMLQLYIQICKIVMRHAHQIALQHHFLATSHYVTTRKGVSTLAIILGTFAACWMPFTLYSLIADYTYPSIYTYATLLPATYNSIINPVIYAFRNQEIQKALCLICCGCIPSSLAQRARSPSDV

SMILES	Activity [1]	Activity (CHO)
C/C(=C\[C@@H](O)[C@H](C)O)[C@H]1CC[C@H]2C3=CC(=O)[C@H]4CC(=CC[C@H](O)C4)[C@H]3CC[C@]12C	Active	inactive
CO[C@H](/C=C(\C)[C@H]1CC[C@H]2C3=CC(=O)[C@H]4CC(=CC[C@H](O)C4)[C@H]3CC[C@]12C)[C@@H](C)O	Active	inactive

Now from value to molecule, other results behind:

Activity [1]	SMILES	Activity (CHO)
Active	C[C@H](O)/C=C/[C@](C)(O)[C@H]1CC[C@H]2C3=CC(=O)[C@H]4CC(=CC[C@H](O)C4)[C@H]3CC[C@@]21C	inactive
Active	C/C(=C\[C@H](O)[C@H](C)O)[C@H]1CC[C@H]2C3=CC(=O)[C@H]4CC(=CC[C@H](O)C4)[C@H]3CC[C@]12C	inactive
Active	C[C@@H](O)/C=C/[C@](C)(O)[C@H]1CC[C@H]2C3=CC(=O)[C@H]4CC(=CC[C@H](O)C4)[C@H]3CC[C@@]21C	inactive
